Screening results (PubChem BioAssay)
Hck Nef HTS – inhibitors of human Hck kinase activated by Nef; 220,000 compounds, 0.68% hits; AID 463187; Recombinant Hck-YEEI plus Nef, Z-Lyte FRET kinase assay; inhibition, % at 20 µM;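 active = Hck-Nef kinase inhibition above about 50%, limit read from the data; inactive = inhibition below that limit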;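 note: 0% = DMSO with Hck plus Nef and 100% = Hck alone without Nef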
Target sequence (P08631 whole entry, looked up): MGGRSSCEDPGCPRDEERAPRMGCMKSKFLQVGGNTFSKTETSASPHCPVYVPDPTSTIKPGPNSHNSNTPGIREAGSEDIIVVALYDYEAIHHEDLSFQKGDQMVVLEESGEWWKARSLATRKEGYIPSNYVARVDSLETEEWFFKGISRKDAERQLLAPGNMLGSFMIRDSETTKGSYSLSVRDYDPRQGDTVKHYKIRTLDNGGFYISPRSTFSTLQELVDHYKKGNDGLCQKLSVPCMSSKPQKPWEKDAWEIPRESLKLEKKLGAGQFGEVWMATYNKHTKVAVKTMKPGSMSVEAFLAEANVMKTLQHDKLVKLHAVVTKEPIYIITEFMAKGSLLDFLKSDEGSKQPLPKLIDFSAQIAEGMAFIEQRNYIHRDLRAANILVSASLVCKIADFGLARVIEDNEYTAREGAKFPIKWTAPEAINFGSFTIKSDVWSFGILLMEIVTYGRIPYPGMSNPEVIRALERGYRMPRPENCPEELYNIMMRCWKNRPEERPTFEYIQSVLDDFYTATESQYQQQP
Runt-SMMHC FRET – blocks binding of human RUNX1 Runt domain to CBFb-SMMHC; Q01196+Q13951; Cerulean-Runt/Venus-CBFb-SMMHC FRET ratio 530/480, 1 h; inhibition, % at 20 µM; 220,000 compounds, 0.74% hits;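 active = mean inhibition across duplicate retests at 20 µM reaching about 50%, limit read from the data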;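 note: 0% = DMSO wells and 100% = wells with excess untagged CBFb-SMMHC; inhibitors lower the FRET ratio by blocking Runt binding to CBFb-SMMHC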
Runt-CBFb FRET – blocks binding of human RUNX1 Runt domain to CBFb. Q01196+Q13951. Cerulean-Runt/Venus-CBFb FRET ratio 530/480, 1 h. inhibition, % at 20 µM. 220,000 compounds, 0.46% hits. AID 1496;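 active = inhibition over about 50% at 20 µM in the single-dose screen, limit read from the data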;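 note: 0% = DMSO wells and 100% = excess unlabeled CBFb competitor control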
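test system = Cerulean-Runt domain fusion protein, energy donor | probe or stimulus = Venus-CBFb binding partner, 100 nM | incubation = two 1 h room-temperature incubations shielded from light | detection = fluorescence energy transfer, 422 nm excitation, 530/480 nm emission | measure = loss of energy transfer signal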
p97 ATPase inh – human p97 ATPase inhibition | P55072 | 220,000 compounds, 0.42% hits | recombinant p97 ATPase, Kinase-Glo ATP luminescence, 3 h | inhibition, % at 8 µM; in the data active = inhibition above about 15%;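 note: 0% = DMSO vehicle and 100% = wells lacking enzyme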
RanGTP-Imp inh – disruptors of Ran-importin-beta complex formation – biochemical, FRET, CFP-Ran, YFP-importin-beta, homogeneous, primary screen | cell-free CFP-Ran/YFP-importin-beta FRET ratio | inhibition, % (test concentration not listed) | 300,000 compounds, 1.1% hits | AID 2216;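 active = more than half of the replicate wells show a fall in the fluorescence ratio signal beyond about 16%, limit read from the data, passing the limit was not always enough; inconclusive = exactly half of the replicate wells pass the set limit; inactive = fewer than half of replicates pass the limit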;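 note: 0% = DMSO wells and 100% = Ran loaded with GDP instead of GTP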
TbHK1 inh – T. brucei hexokinase 1 inhibition. 220,000 compounds, 0.11% hits. inhibition, % at 10 µM. recombinant TbHK1, G6PDH-coupled NADH A340;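 active = inhibition of 50% or more in the single-dose primary screen; inactive = inhibition below 50%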
p97 confirm – confirmation of human p97 ATPase inhibitors; AID 1517; inhibition, % at 8 µM; shares compounds with p97 ATPase inh; recombinant p97 ATPase, Kinase-Glo ATP luminescence; 760 compounds, 44% hits;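 active = percent inhibition of p97 ATPase above a set limit, the primary screen's mean plus 3 SD, cut at about 15% in these data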;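 note: 0% = DMSO wells and 100% = wells lacking p97 protein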
An asterisk follows results filed as active; ? = inconclusive; . = no result given. Sampled rows, rich in hits. Any-hit rate of the full collection: about 2.1%.

SMILES | Hck Nef HTS | Runt-SMMHC FRET | Runt-CBFb FRET | p97 ATPase inh | RanGTP-Imp inh | TbHK1 inh | p97 confirm
Nc1nc(N2CCOCC2)n[nH]1 | 16 | 2 | 0 | 17* | . | 19 | 4
NC(=S)c1c(Cl)cc(C(F)(F)F)cc1Cl | -3 | 3 | 0 | 8 | -1 | -1 | .
c1cncc(-c2nc(NCc3ccc4c(c3)OCO4)c3ccccc3n2)c1 | 7 | 2 | 2 | 17* | 5 | -12 | 21*
Cc1cc(NC(=O)c2cnc3ccccn3c2=O)no1 | 8 | . | . | 4 | . | -11 | .
Cc1[nH]c2ccccc2c1C(=O)COC(=O)CCS(=O)(=O)c1ccccc1Cl | 6 | 0 | -2 | 27* | -1 | 25 | 30*
CSc1nsc2nc(=O)c(/C=C3\C(C)=Nc4ccccc43)c(N)n12 | -42 | 14 | -1 | 21* | 8 | -6 | 38*
COC(=O)c1sc(-c2ccc(Cl)cc2)cc1NC(=O)/C=C/C(=O)O | 11 | 1 | 2 | 18* | 3 | -49 | 18*
COc1ccc(Nc2nc(NCCN3CCOCC3)nc(Nc3ccc(OC)cc3)n2)cc1 | . | . | . | . | 4 | . | .
CCOC(=O)N1CCC2(CC1)C(C#N)=C(N)Oc1c2sc2nc(C)cc(C)c12 | -1 | -2 | -3 | 3 | -3 | 2 | .
CC1CCCN(c2nc3ccccc3nc2C(C#N)C(=O)OC2CCCCC2)C1 (configuration not stated) | 0 | -45 | -1 | 5 | . | 11 | .
c1ccc(Cn2nnc3c(N4CCCCCC4)ncnc32)cc1 | 17 | -1 | 0 | 20* | 3 | -4 | 1
CC(=O)c1sc(C(C)(C)C)cc1NC(=O)/C=C/C(=O)O | 9 | -1 | 0 | 15* | 0 | -12 | 9
CCOC(=O)c1c(S(=O)(=O)N2CCN(Cc3ccccc3)CC2)c(C)n(C)c1C | . | . | . | . | 8 | . | .
COc1ccc(OC)c(Nc2nc(N)nc(CCl)n2)c1 | 21 | 0 | 0 | 25* | -1 | 8 | 25*
Cn1c(CC(=O)NCCO)c(Sc2ccccc2)c2ccccc21 | 3 | 1 | 0 | -2 | 2 | -4 | .
CC1=NN(C(=O)COc2ccccc2)C(O)(c2ccccc2)C1 (configuration not stated) | 2 | -2 | 0 | 1 | 0 | 17 | .
CCCc1nc2c(=O)n(C)c(=O)nc-2n(C)n1 | -11 | -11 | -2 | 32* | . | 7 | 29*
Cn1c(=O)c2c(ncn2CCOc2cccc(Br)c2)n(C)c1=O | . | . | . | . | 0 | . | .
Cc1cc(C)c2nc(-c3ccccn3)cc(C(=O)N3CCCC3)c2c1 | . | . | . | . | 1 | . | .
Cc1cccc(C2c3[nH]c4ccccc4c3CCN2C(=O)c2ccc(=O)[nH]c2)n1 (configuration not stated) | 8 | -7 | 0 | 17* | 1 | 0 | 4
CCOC(=O)Cc1nc2cc(Cl)ccc2o1 | 18 | 0 | 1 | 5 | 6 | -3 | .
Oc1ccc(-c2csc(-c3c[nH]c4ccccc34)n2)c(O)c1 | 14 | -12 | -5 | 19* | 1 | -13 | 22*
O=C(CCCN1C(=O)/C(=C/c2ccco2)SC1=S)Nc1ccccc1C(=O)O | 37 | 0 | 30 | 22* | 0 | 7 | 14
Nc1c(C(=O)NCc2ccco2)c2nc3ccccc3nc2n1CCc1ccccc1 | 44 | 76* | 38 | 18* | 56* | -13 | 7
COc1ccc(CC(=O)N2CCN(c3ccccc3)CC2)cc1 | . | . | . | . | -3 | . | .
SMILES | Hck Nef HTS | Runt-SMMHC FRET | Runt-CBFb FRET | p97 ATPase inh | RanGTP-Imp inh | TbHK1 inh | p97 confirm
Cc1ccc(OCC(=O)Nc2ccncc2)cc1 | . | . | . | . | -2 | . | .
COc1ccc(-c2cc(C)no2)cc1S(=O)(=O)N(C)c1ccc(C)cc1 | . | . | . | . | 3 | . | .
COc1cc2c(C(=O)NCc3ccc4c(c3)OCO4)cn(CC(C)C)c(=O)c2cc1OC | 2 | -5 | -2 | 4 | 1 | -2 | .
Cn1cc(S(=O)(=O)NC2CCCCC2)c(=O)n(C)c1=O | . | . | . | . | 4 | . | .
COc1ccc(N2CC(C(=O)Nc3nnc(SCC(=O)NCC4CCCO4)s3)CC2=O)cc1 (configuration not stated) | . | . | . | . | 5 | . | .
CCOC(=O)C1Cc2ccccc2CN1 (configuration not stated) | 2 | 3 | 0 | 15* | 4 | 1 | 6
COc1ccc(C(=O)N2CCCC(C(=O)N3CCN(c4ccccc4)CC3)C2)cc1 (configuration not stated) | 20 | 4 | 1 | 4 | 3 | -4 | .
Cc1cc(N/N=C/c2ccc(O)cc2O)nc(N2CCOCC2)n1 | 13 | 6 | 5 | 15* | 2 | -99 | 17*
COc1cccc(Nc2nc(N)nc(CCl)n2)c1 | 9 | 1 | 1 | 18* | 0 | -5 | 17*
O=C(Nc1cccc(NC(=O)c2cccs2)c1)c1ccc([N+](=O)[O-])o1 | 26 | 2 | 1 | 18* | -5 | -28 | 25*
CC1(C)OC(=O)C(=CNc2ccccn2)C(=O)O1 | 15 | 0 | -1 | 15* | 0 | -29 | 1
CCCc1nnc(SCC(=O)NC2CC2)n1C | . | . | . | . | 1 | . | .
O=c1c2ccccc2oc2cc(C#CC3(O)CCCCC3)ccc12 | . | . | . | . | -3 | . | .
COc1ccc(Nc2cc(C)nc(N3CCN(C(=O)c4ccc5c(c4)OCO5)CC3)n2)cc1 | . | . | . | . | -2 | . | .
N#Cc1c(N(CCO)CCO)nc(N)c2c(N)nc3c(c12)CC(=O)N3CC1CCCO1 (configuration not stated) | -61 | -4 | 7 | 26* | ? | -26 | 4
COc1ccc(NC(=O)N2CCc3ccccc3C2)c(OC)c1 | . | . | . | . | 2 | . | .
N=C1/C(=C\c2ccc(SCc3ccco3)o2)C(=O)N=C2SC=NN12 | 0 | 7 | 22 | 18* | 5 | -3 | 16*
Cc1ccc(NC(=O)C(OC(=O)c2ccccc2Cl)c2ccccc2)cc1Cl (configuration not stated) | -1 | 0 | 2 | 4 | -4 | 5 | .
COc1ccc2nc(C)cc(SCC(=O)NNC(=O)COc3ccccc3)c2c1 | -1 | -2 | -2 | 15* | 2 | -14 | 10
Cc1[nH][nH]c(=O)c1C(c1ccc(-c2ccc(C(=O)O)cc2)o1)c1c(C)[nH][nH]c1=O | 26 | 13 | 18 | 25* | . | -3 | 10
O=c1c(-c2ccc([N+](=O)[O-])cc2)coc2c(O)c(O)ccc12 | 28 | 2 | 6 | 18* | 3 | -4 | 24*
CCN(CC)S(=O)(=O)c1cccc(C(=O)N/N=C(\C)c2ccc(O)cc2O)c1 | 1 | 87 | 14 | 22* | 2 | -3 | 22*
CCCCNC(=O)CCC(=O)Nc1ccc2nc(N3CCOCC3)cc(C)c2c1 | 3 | 3 | -4 | 4 | -3 | -7 | .
CCOC(=O)C1CCN(S(=O)(=O)c2ccc3c(c2)CC(C)N3C(=O)C2CC2)CC1 (configuration not stated) | . | . | . | . | 0 | . | .
